# NR2E3 ag-1 = NR2E3 agonists in two-hybrid cells, primary screen, cell-based, luminescence, CHO-S, Gal4-NCOR/VP16-NR2E3 | Photoreceptor-specific nuclear receptor (Homo sapiens), Q9Y5X4 | luciferase | inhibition of corepressor binding, % at 3.98 µM | actives 0.35% (n = 360,000) | AID 602229, 2012;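 active = inhibition above the mean of all tested compounds plus 3 SD, cut at about 70% in these data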;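 note: higher means lower luciferase signal from less NR2E3 corepressor binding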
# Target sequence (Q9Y5X4 whole entry, looked up, the tested form may be a part): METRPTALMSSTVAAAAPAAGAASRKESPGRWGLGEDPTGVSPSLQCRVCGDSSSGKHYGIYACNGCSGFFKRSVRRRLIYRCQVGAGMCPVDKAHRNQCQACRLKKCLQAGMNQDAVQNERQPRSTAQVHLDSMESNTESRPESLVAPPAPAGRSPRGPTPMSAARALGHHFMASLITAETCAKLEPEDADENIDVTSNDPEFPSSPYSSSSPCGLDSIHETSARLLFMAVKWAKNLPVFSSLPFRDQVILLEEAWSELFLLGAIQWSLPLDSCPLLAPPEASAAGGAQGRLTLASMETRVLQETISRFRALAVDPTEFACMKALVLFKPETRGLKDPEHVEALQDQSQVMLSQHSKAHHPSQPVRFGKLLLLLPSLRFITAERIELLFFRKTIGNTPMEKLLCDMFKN
# V-ATPase pHluor = regulators of yeast V-ATPase proton pumping, primary screen, pHLuorin cytosolic pH fluorescence | S. cerevisiae | response, % at 10 µM | AID 504577, 2011 | actives 0.37% (n = 350,000); in the data active = response mostly above about 7.3%, no sharp cut-off; inactive = mostly below about 5.4%; note: actives read high
# Env fusion inh = inhibitors of HIV-1 Env-driven cell-cell fusion, primary screen, HeLa-JRFL effector, CEM21 target cells, luciferase. actives 1.1% (n = 360,000). AID 651610, 2012. inhibition, % at 12.3 µM;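 active = mean replicate inhibition score of at least 50 and every replicate individually at or above 50; inconclusive = only one of the two criteria met; inactive = mean below 50 and not all replicates reaching 50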
# NR2E3 ag-2 = inhibitors of NR2E3-RetCOR corepressor binding, primary screen, NR2E3 agonist project, biochemical, TR-FRET, GST-NR2E3, biotin-RetCOR | Photoreceptor-specific nuclear receptor (Homo sapiens), Q9Y5X4 | 1536-well | inhibition of corepressor binding, % at 4.78 µM | actives 0.12% (n = 320,000) | AID 2300, 2010;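 active = percent inhibition above the cutoff of mean plus 3 SD of all tested compounds, set per screening campaign, cut at about 20% in these data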
#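 Material: NR2E3–RetCOR corepressor complex | Quantity: 1.35 nM GST-tagged NR2E3 final | Schedule: 5 h at 4 °C | Replication: Singlicate compound wells | Reagent: RetCOR corepressor, biotinylated, 7 nM | Controls: Biotin wells as high control, 0.6% DMSO wells as low control | Signal: TR-FRET, Eu(K)-anti-GST donor, streptavidin-D2 acceptor, ex 340, em 617/671 nm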
# GAA850 FXN act = FXN promoter activators, primary screen, cell-based, luciferase luminescence, HEK293 lucGAA850 | activation, % at 6 µM | AID 540364, 2011 | actives 0.56% (n = 360,000) | HEK293 lucGAA850 FXN promoter luciferase reporter, 24 h; percent of 10 µM SAHA response;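 active = activation above the average of all compounds screened plus 3 SD, cutoff fixed separately per campaign, cut at about 7.5% in these data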
# GalR3 antagonist = GalR3 antagonists in HEK293 cells, primary screen, cell-based, fluorescence readout. Galanin receptor type 3 (Homo sapiens), O60755. HEK293 GalR3-CNG cAMP membrane potential fluorescence; galR3 body fused to GalR1 C-terminus. inhibition, % at 3 µM. actives 0.44% (n = 360,000);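 active = inhibition above the screen-wide average plus 3 SD, cut at about 13% in these data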;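 note: forskolin and galanin both at EC90 stimulate the cells; cAMP rise reported by CNG channel membrane potential dye signal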
# Target sequence (O60755 1-299 limits assumed): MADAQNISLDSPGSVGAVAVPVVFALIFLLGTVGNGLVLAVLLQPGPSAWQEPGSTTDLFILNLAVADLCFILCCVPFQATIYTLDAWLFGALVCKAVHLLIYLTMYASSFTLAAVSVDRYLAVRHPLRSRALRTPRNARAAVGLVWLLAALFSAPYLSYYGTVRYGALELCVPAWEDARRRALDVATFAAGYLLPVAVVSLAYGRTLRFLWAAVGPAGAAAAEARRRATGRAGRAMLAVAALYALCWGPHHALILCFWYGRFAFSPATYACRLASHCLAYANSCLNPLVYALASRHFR
# GalR3 antag conf = GalR3 antagonist hit confirmation, cell-based, fluorescence, triplicate | AID 652245, 2013 | shares compounds with GalR3 antagonist | inhibition, % at 3 µM | actives 59% (n = 1,600) | HEK293 GalR3 CNG cAMP biosensor, membrane potential fluorescence; galR3 fused to GalR1 carboxy tail; challenged with forskolin and galanin at EC90;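 active = inhibition above the primary screen's cutoff, the mean inhibition of all screened compounds plus 3 SD, cut at about 13% in these data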
# CNG parental = nonspecific cAMP agonists in parental HEK-CNG cells, counter-screen for GalR3 antagonist project, cell-based, fluorescence, high throughput; shares compounds with GalR3 antagonist; HEK293-CNG parental cells, cAMP membrane potential fluorescence; normalised: DMSO wells 0%, forskolin wells 100%; activation, % at 3 µM; actives 10% (n = 1,600); in the data active = activation above about 1.3%
# Numbers stand for hits; . = inactive; ? = inconclusive; / = no result given. In the library only some 2.2% were active in any assay of this set; here they are far more common.
SMILES,NR2E3 ag-1,V-ATPase pHluor,Env fusion inh,NR2E3 ag-2,GAA850 FXN act,GalR3 antagonist,GalR3 antag conf,CNG parental
CCOc1ccccc1Nc1cc2n(c(=O)n1)CCc1cc(OC)c(OC)cc1-2,.,.,.,.,.,53,67,.
COc1ccc(S(=O)(=O)NCc2ccco2)cc1-c1nnc2c3ccccc3c(C)nn12,.,.,.,.,.,28,15,.
COc1ccc(/C=C/C(=O)Nc2ccccc2Cl)cc1S(=O)(=O)N1CCOCC1,.,.,.,.,.,15,.,.
Cc1cccc2c(N)c3c(nc12)CCCC3 (tested in a mixture with another compound),.,.,.,/,.,.,/,/
CCc1nc(C)cn1S(=O)(=O)c1cc(C)c(OC)c(C)c1C,.,.,.,.,.,26,82,.
CC(C)C#Cc1cnc2c(c1)C(=O)N([C@@H](C)CO)C[C@@H](C)[C@H](CN(C)C(=O)c1ccccc1F)O2,/,/,.,/,/,/,/,/
C[C@]12C(=O)N(c3cccc(F)c3)C(=O)N1[C@H]1c3ccccc3OC[C@@H]1[C@H]2c1ccccc1,.,.,.,/,.,.,/,/
CCOC(=O)c1cc2c(nc1N)CCCC2,.,.,.,.,.,.,/,/
COc1c(Cl)c(=O)oc2ccc(Cl)cc12,.,.,/,/,.,.,/,/
CCOC(=O)C1(Cc2cccc(OC)c2)CCN(CCO)CC1,.,.,.,.,.,18.4,.,.
Cc1cccc(Cn2c(N3CCc4ccccc4C3)nc3c2c(=O)[nH]c(=O)n3C)c1,.,.,/,.,.,.,/,/
O=C(NC1=NCCS1)c1cccc(Br)c1,.,.,.,.,.,.,/,/
O=C(OCN1C(=O)c2ccccc2C1=O)c1cc(S(=O)(=O)N2CCOCC2)ccc1F,.,.,.,/,.,12.6,23.5,.
O=C(CN1C(=O)CCC1=O)Nc1cccc2c1C(=O)NC2=O,.,.,.,.,.,20.6,15.1,.
COc1ccc(-n2c(C)cc(C(=O)COC(=O)Cn3cnc4ccccc43)c2C)cc1,.,.,/,.,.,99.6,89.4,.
COc1cc(OC)cc(-c2c(C#Cc3ccsc3)c3cc(-c4ccc(C(N)=O)cc4)ccc3n2C)c1,.,.,.,.,.,/,.,.
O=C(NCC[C@@H]1CC[C@@H](NS(=O)(=O)Cc2ccccc2)[C@H](CO)O1)C1CCCC1,/,/,.,/,/,/,/,/
COCCN(C(=O)COC(=O)CCS(=O)(=O)c1ccccc1)c1c(N)n(Cc2ccccc2)c(=O)[nH]c1=O,.,.,.,.,.,14,.,.
CO[C@H]1CN(C)C(=O)c2ccc(NS(C)(=O)=O)cc2OC[C@@H](C)N(Cc2nccs2)C[C@@H]1C,/,/,.,/,/,/,/,/
COc1ccc(NC(=O)Nc2ccc3c(c2)C(=O)N([C@@H](C)CO)C[C@@H](C)[C@H](CN(C)C(=O)Nc2cccc4ccccc24)O3)cc1,/,/,.,/,/,/,/,/
Cc1cc(S(=O)(=O)NCCC2=CCCCC2)ccc1Br,.,.,/,.,.,.,/,/
COc1cc(C2c3c(-c4cc(Cl)c(C)cc4O)n[nH]c3C(=O)N2Cc2cccnc2)ccc1O (stereo not given),.,.,.,.,.,33.0,23.7,.
COC(=O)c1ccc(CNC(=O)COC(=O)CCC(=O)c2ccc(F)cc2)cc1,.,.,/,/,.,.,/,/
COCC(=O)N1C[C@H](C)[C@H](OC)CN(C)C(=O)c2ccc(NC(=O)Nc3ccccc3)cc2OC[C@@H]1C,/,/,.,/,/,/,/,/
CN(C)CCNC(=O)C(=O)Nc1cc2c3c(c1)CCC(=O)N3CCC2,.,.,.,.,.,.,/,/
SMILES,NR2E3 ag-1,V-ATPase pHluor,Env fusion inh,NR2E3 ag-2,GAA850 FXN act,GalR3 antagonist,GalR3 antag conf,CNG parental
COc1ccc(NC(=O)COc2nc3ccccc3nc2N2CCOCC2)c(OC)c1,.,.,.,.,.,13.8,.,.
CC1CC(=O)NN=C1c1ccc(NCCO)c([N+](=O)[O-])c1 (stereo not given),.,.,61.8,.,.,64.3,71.2,.
Cc1ccc(S(=O)(=O)N2CCCCC2)cc1,.,.,.,.,.,.,/,/
CCCCNC(=S)NNc1c(Cl)cc(Cl)cc1Cl,.,.,.,.,.,.,/,/
CC1(C)C(=O)Nc2ccccc2N1C(=O)COC(=O)c1cc(S(C)(=O)=O)ccc1Cl,.,.,.,/,.,.,/,/
O=C(Cn1nc(-c2ccccc2)c2ccccc2c1=O)Nc1ccc(O)cc1,.,.,.,.,.,14,.,.
CCCN(C)C[C@@H]1Oc2cc(-c3cccnc3)ccc2S(=O)(=O)N([C@H](C)CO)C[C@@H]1C,/,/,.,/,/,/,/,/
Cn1c(=O)c2c(nc(NCCCN3CCOCC3)n2Cc2ccc(Cl)c(Cl)c2)n(C)c1=O,/,/,.,/,/,.,/,/
COc1ccc(OC(=O)N(C)C[C@H]2OCc3ccccc3-c3ccccc3C(=O)N([C@H](C)CO)C[C@H]2C)cc1,/,/,.,/,/,/,/,/
COc1cc([N+](=O)[O-])c2nccnc2c1,.,.,.,.,.,.,/,/
C[C@@H]1CN([C@@H](C)CO)C(=O)c2c(c3ccccc3n2C)-c2ccccc2CO[C@@H]1CN(C)S(=O)(=O)c1ccsc1,/,/,.,/,/,/,/,/
CC(C)CC#Cc1ccc2c(c1)O[C@@H](CN(C)C(=O)Cc1ccccn1)[C@H](C)CN([C@@H](C)CO)S2(=O)=O,/,/,.,/,/,/,/,/
Cc1ccc(CNC(=O)c2ccc(CNc3c(N4CCCC4)c(=O)c3=O)cc2)cc1,.,.,.,.,.,13,.,.
Cc1nnc(N/N=C/c2ccc([N+](=O)[O-])cc2)n1N,.,.,.,.,.,15,.,.
CC(Sc1nc(N)c2c3c(sc2n1)CSC(C)(C)C3)C(=O)Nc1ccccc1 (stereo not given),.,.,.,.,.,53.9,45.0,.
Cn1nc(C(=O)Nc2cccc(S(=O)(=O)N3CCCC3)c2)c2ccccc2c1=O,.,.,/,.,.,.,/,/

# Screening data from PubChem.
